Bioassay records: PubChem BioAssay, several laboratories
MC4R antagonist: antagonists of human melanocortin 4 receptor (MC4R) | MC4R-expressing cells, MTII-stimulated cAMP, LANCE TR-FRET | 360,000 compounds, 0.48% hits | P32245 | inhibition, % at 6.5 µM | AID 540295;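 active means inhibition above its plate's cutoff, the mean of tested wells on that plate plus 3 SD, cut at about 29% in these data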
Target sequence (P32245 whole entry, looked up): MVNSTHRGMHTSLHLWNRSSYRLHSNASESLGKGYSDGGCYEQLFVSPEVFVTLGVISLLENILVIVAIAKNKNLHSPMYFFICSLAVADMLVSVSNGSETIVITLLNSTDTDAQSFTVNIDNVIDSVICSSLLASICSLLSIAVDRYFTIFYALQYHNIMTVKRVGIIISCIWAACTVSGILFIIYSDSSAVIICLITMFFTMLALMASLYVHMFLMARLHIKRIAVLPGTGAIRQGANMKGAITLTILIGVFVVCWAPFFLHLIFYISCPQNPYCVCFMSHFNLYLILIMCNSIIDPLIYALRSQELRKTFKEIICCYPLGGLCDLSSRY
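Material – human MC4R-expressing U2OS cells · Repeats – no replicates · Detection – TR-FRET with Eu-cAMP and labeled anti-cAMP, 671 nm · Times – compound 30 min, challenge 1 h, detection 1 h · Compound – single nominal compound dose of 6.5 µM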
m5-HT2A agonist: activates the mouse 5-HT2A serotonin receptor; CHO-K1 mHTR2A beta-arrestin complementation, luminescence; percent of 30 µM serotonin response; activation, % at 7.6 µM; 360,000 compounds, 0.66% hits; AID 624169;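 active means activation above a run cutoff, the mean activation of all tested compounds plus 3 SD, cut at about 14% in these data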
Beta2AR agonist: activates human beta-2 adrenergic receptor causing internalization; P07550; Am2.2-beta2AR cells, FAP receptor internalization, flow cytometry; response, % (concentration not given with the values); 340,000 compounds, 0.43% hits; AID 504454;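 active means response above a set limit, near 3 SD of response in nonfluorescent compounds, cut at about 42% in these data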
TAAR1 antagonist: human TAAR1 antagonism; AID 624466; CHO RD-HGA16 TAAR1, Fluo-8 calcium fluorescence, antagonist; 360,000 compounds, 1.5% hits; inhibition, % at 3 µM;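 active means inhibition above a per-plate cutoff, the mean inhibition of test compounds on that plate plus 3 SD, cut at about 49% in these data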
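Test system: hTAAR1-expressing CHO RD-HGA16 cells, Gα16-coupled; Probe or stimulus: EC80 β-phenethylamine stimulus; Compound dosing: single nominal final test compound concentration of 3 µM; Timing: 140 s kinetic read after compound, 140 s after agonist; Signal: Fluo-8 calcium-sensitive fluorescence; Measure: % inhibition of agonist calcium response; Controls: DMSO and EC80 PEA controls.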
TAAR1 ag: human TAAR1 agonism | CHO RD-HGA16 TAAR1, Fluo-8 calcium fluorescence; vehicle wells 0%, saturating PEA agonist 100% | activation, % at 3 µM | 360,000 compounds, 0.99% hits;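 active means activation above the mean activation of all test compounds in the run plus 3 SD, cut at about 38% in these data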
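System: CHO RD-HGA16 cells carrying human TAAR1 plus Gα16; Incubation: 17-24 h seeding, 75 min 37 °C dye, 30 min RT; Measured by: Fluo-8 fluorescence, 5 s baseline then 140 s kinetic read; Control set: DMSO and PEA EC100; Replication: single well for each compound.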
MC4R ag barr: activates human MC4R beta-arrestin recruitment; U2OS MC4R beta-arrestin complementation, luminescence; percent of melanotan II response, DMSO zero; 360,000 compounds, 0.98% hits; P32245; activation, % at 8.9 µM; AID 540308;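 active means activation above a per-plate cutoff, the mean activation of sample wells on that plate plus 3 SD, cut at about 8% in these data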
OPRM1 ag: OPRM1 agonism in mouse HTR2A counterscreen; shares compounds with m5-HT2A agonist; U2OS OPRM1 beta-arrestin PathHunter, luminescence; DMSO 0%, DAMGO 9.3 µM 100%; activation, % at 9.3 µM; 2,300 compounds, 5.3% hits; AID 624380;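 active means mean activation above the mean of DMSO-only wells plus 3 SD, cut at about 0.5% in these data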
Target sequence (P35372 whole entry, looked up): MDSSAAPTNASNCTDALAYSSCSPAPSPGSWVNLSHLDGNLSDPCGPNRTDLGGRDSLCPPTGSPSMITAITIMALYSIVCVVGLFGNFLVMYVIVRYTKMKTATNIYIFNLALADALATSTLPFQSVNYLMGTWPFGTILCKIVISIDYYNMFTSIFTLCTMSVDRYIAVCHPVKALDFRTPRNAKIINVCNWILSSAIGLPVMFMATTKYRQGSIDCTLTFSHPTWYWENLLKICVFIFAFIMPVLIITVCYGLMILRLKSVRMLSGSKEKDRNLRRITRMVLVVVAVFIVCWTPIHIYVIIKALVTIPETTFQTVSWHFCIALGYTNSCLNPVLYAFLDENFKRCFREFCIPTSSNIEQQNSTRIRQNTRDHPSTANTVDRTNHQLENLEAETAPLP
m5-HT2A ag conf: confirmation of mouse HTR2A serotonin receptor agonists; shares compounds with m5-HT2A agonist; 2,300 compounds, 19% hits; activation, % at 7.6 µM; CHO-K1 PathHunter beta-arrestin recruitment, luminescence; DMSO 0%, 30 µM serotonin 100%;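 active means mean activation across triplicates above the hit threshold derived in the original primary screen, cut at about 15% in these data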
Hits are given with their value. In the library only some 4.3% were active in any assay of this set; here they are far more common.

Results for Cc1cn2c(=O)c3ncn(C4OC(CO)C(O)C4O)c3n(C)c2n1 (configuration not stated) ?
TAAR1 antagonist: inactive; TAAR1 ag: inactive

What do the screens show for `COC(=O)[C@]12C[C@H](CC(=O)NCCc3ccccc3OC)C(=O)N(CCC3=CCCCC3)C1=C[C@H](COCc1ccccc1)O[C@@H]2C`?
TAAR1 antagonist: inactive; TAAR1 ag: inactive

How did CCn1c(=S)sc2c(=O)n(CC(=O)Nc3ccccc3)c(C)nc21 do in these assays?
MC4R antagonist: inactive; m5-HT2A agonist: inactive; Beta2AR agonist: inactive; TAAR1 antagonist: inactive; TAAR1 ag: inactive; MC4R ag barr: inactive

Results for COc1ccc2nc(SCC(=O)NC(C)c3ccccc3)[nH]c2c1 (configuration not stated) ?
MC4R antagonist: inactive; m5-HT2A agonist: inactive; Beta2AR agonist: inactive; TAAR1 antagonist: inactive; TAAR1 ag: inactive; MC4R ag barr: inactive

How did O=S(=O)(N1CCCCC1)n1nnc2cc3ccccc3cc21 do in these assays?
TAAR1 antagonist: inactive; TAAR1 ag: inactive

How did COc1ccccc1N=c1oc2cc(O)ccc2cc1C(=O)NCC1CCCO1 (configuration not stated) do in these assays?
MC4R antagonist: inactive; m5-HT2A agonist: inactive; Beta2AR agonist: inactive; TAAR1 antagonist: inactive; TAAR1 ag: inactive; MC4R ag barr: inactive

Results for COc1cc(/C=C/C(=O)c2ccc3c(c2)OCCO3)cc(Br)c1OCC(=O)N(C)C ?
MC4R antagonist: inactive; m5-HT2A agonist: 18.5; Beta2AR agonist: inactive; TAAR1 antagonist: inactive; TAAR1 ag: inactive; MC4R ag barr: inactive; OPRM1 ag: inactive; m5-HT2A ag conf: inactive

What do the screens show for `O=C(C1CCC(CNS(=O)(=O)c2cccc3nsnc23)CC1)N1CC=C(c2ccccc2)CC1` (configuration not stated)?
MC4R antagonist: inactive; m5-HT2A agonist: inactive; Beta2AR agonist: inactive; TAAR1 antagonist: inactive; TAAR1 ag: inactive; MC4R ag barr: inactive

How did O=C(c1cccnc1)N1CCN(S(=O)(=O)c2ccc(Cl)cc2)CC1 do in these assays?
MC4R antagonist: inactive; m5-HT2A agonist: 14.5; Beta2AR agonist: inactive; TAAR1 antagonist: inactive; TAAR1 ag: inactive; MC4R ag barr: inactive; OPRM1 ag: inactive; m5-HT2A ag conf: inactive

How did CC1=C(C(=O)N2CCOCC2)CC(CC(=O)NCCc2ccccn2)C(=O)N1Cc1ccc(F)cc1 (configuration not stated) do in these assays?
MC4R antagonist: inactive; m5-HT2A agonist: inactive; TAAR1 antagonist: inactive; TAAR1 ag: inactive; MC4R ag barr: inactive

Results for O=C(O)/C=C\C(=O)Nc1ccc(N2CCN(c3ccc(Cl)cc3)CC2)cc1 ?
MC4R antagonist: inactive; m5-HT2A agonist: inactive; Beta2AR agonist: inactive; TAAR1 antagonist: inactive; TAAR1 ag: inactive; MC4R ag barr: inactive

What do the screens show for `CCn1c(=O)ccc2cc([N+](=O)[O-])ccc21`?
MC4R antagonist: inactive; m5-HT2A agonist: 14.4; Beta2AR agonist: inactive; TAAR1 antagonist: inactive; TAAR1 ag: inactive; MC4R ag barr: inactive; OPRM1 ag: inactive; m5-HT2A ag conf: inactive

Results for CCc1nc2c(OCc3ccccc3)cccn2c1N(C)C(=O)c1ccc2c(c1)OCO2 ?
MC4R antagonist: inactive; m5-HT2A agonist: 14.5; TAAR1 antagonist: inactive; TAAR1 ag: inactive; MC4R ag barr: inactive; OPRM1 ag: inactive; m5-HT2A ag conf: inactive

How did CC(C)(C)NS(=O)(=O)c1cc(C(=O)Nc2sccc2C#N)ccc1Cl do in these assays?
MC4R antagonist: inactive; m5-HT2A agonist: 18.1; Beta2AR agonist: inactive; TAAR1 antagonist: inactive; TAAR1 ag: inactive; MC4R ag barr: inactive; OPRM1 ag: inactive; m5-HT2A ag conf: 15.2

How did COc1cccc(C(=O)NCC(=O)N2CCN(c3ccc(C(F)(F)F)cn3)CC2)c1 do in these assays?
MC4R antagonist: inactive; m5-HT2A agonist: inactive; Beta2AR agonist: inactive; TAAR1 antagonist: inactive; TAAR1 ag: inactive; MC4R ag barr: inactive

What do the screens show for `COc1ccc(S(=O)(=O)N2c3ccccc3NC(=O)CC2C)cc1` (configuration not stated)?
MC4R antagonist: inactive; m5-HT2A agonist: 19.0; Beta2AR agonist: inactive; TAAR1 antagonist: inactive; TAAR1 ag: inactive; MC4R ag barr: inactive; OPRM1 ag: inactive; m5-HT2A ag conf: inactive

How did COc1ccc(Nc2nnc(-c3ccc(O)cc3)c3ccccc23)cc1 do in these assays?
MC4R antagonist: inactive; m5-HT2A agonist: 30.4; Beta2AR agonist: inactive; TAAR1 antagonist: inactive; TAAR1 ag: inactive; MC4R ag barr: inactive; OPRM1 ag: inactive; m5-HT2A ag conf: inactive

How did O=C(c1ccccc1F)N1CCN(Cc2nc3sc4c(c3c(=O)[nH]2)CCCC4)CC1 do in these assays?
MC4R antagonist: inactive; m5-HT2A agonist: 15.6; Beta2AR agonist: inactive; TAAR1 antagonist: inactive; TAAR1 ag: inactive; MC4R ag barr: inactive; OPRM1 ag: inactive; m5-HT2A ag conf: inactive

What do the screens show for `C#CCN1C(=O)[C@]2(OC[C@@H]3Cc4ccccc4[C@@H]3C=C2C)c2ccccc21`?
TAAR1 antagonist: inactive; TAAR1 ag: inactive

How did O=C(N[C@H](C(=O)N1CCC[C@H]1C(=O)NC1CCCC1)C1CCCCC1)c1ccco1 do in these assays?
TAAR1 antagonist: inactive; TAAR1 ag: inactive

Results for O=C1CSC(c2ccc([N+](=O)[O-])cc2)N1Cc1ccccc1 (configuration not stated) ?
MC4R antagonist: inactive; m5-HT2A agonist: inactive; Beta2AR agonist: inactive; TAAR1 antagonist: inactive; TAAR1 ag: inactive; MC4R ag barr: inactive

What do the screens show for `CCC1(CC)NC(=O)N(CC(=O)OCC(=O)Nc2ccccc2OC(F)F)C1=O`?
MC4R antagonist: inactive; m5-HT2A agonist: inactive; Beta2AR agonist: inactive; TAAR1 antagonist: inactive; TAAR1 ag: inactive; MC4R ag barr: inactive

Results for CC(C)(C)c1ccc(S(=O)(=O)NC(=O)C2(C)CCN2C(=O)C2(c3ccccc3)CC2)cc1 (configuration not stated) ?
MC4R antagonist: inactive; m5-HT2A agonist: 17.5; TAAR1 antagonist: inactive; TAAR1 ag: inactive; MC4R ag barr: inactive; OPRM1 ag: inactive; m5-HT2A ag conf: inactive
